Test results: ChEMBL document CHEMBL4390639, “Design, Synthesis, and Biological Evaluation of Novel Allosteric Protein Disulfide Isomerase Inhibitors” (J Med Chem, 2019)
The source made the active and inactive calls. The rule behind the calls is not given here.

Experiments:
[1] = Cytotoxicity against human NU04 cells assessed as inhibition of cell growth measured after 72 hrs by MTT assay; assay type: functional, cell-based
How it was run: (§1)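 A172 and NU04 cells were seeded at 4000 cells/well and U87MG at 5000 cells/well, incubated overnight at 37 °C, 5% CO2, then exposed to compound or vehicle for 72 h. MTT (3 mg/mL) was added for 4 h, formazan was dissolved in DMSO, and absorbance was read at 570 nm. IC50 came from nonlinear regression; mean ± SD of at least three experiments.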

U-87 MG [2] = assay: Cytotoxicity against human U87MG cells assessed as inhibition of cell growth measured after 72 hrs by MTT assay; assay type: functional, cell-based, U-87MG ATCC; how it was run: as §1
[3] = molecular target: T1, Protein disulfide-isomerase (Homo sapiens, UniProt P07237); assay: Inhibition of recombinant human N-terminal His-tagged PDI expressed in Escherichia coli BL21 (DE3) pLysS assessed as reduction in enzyme-mediated bovine insulin aggregation
Target sequence in this assay (P07237 whole entry): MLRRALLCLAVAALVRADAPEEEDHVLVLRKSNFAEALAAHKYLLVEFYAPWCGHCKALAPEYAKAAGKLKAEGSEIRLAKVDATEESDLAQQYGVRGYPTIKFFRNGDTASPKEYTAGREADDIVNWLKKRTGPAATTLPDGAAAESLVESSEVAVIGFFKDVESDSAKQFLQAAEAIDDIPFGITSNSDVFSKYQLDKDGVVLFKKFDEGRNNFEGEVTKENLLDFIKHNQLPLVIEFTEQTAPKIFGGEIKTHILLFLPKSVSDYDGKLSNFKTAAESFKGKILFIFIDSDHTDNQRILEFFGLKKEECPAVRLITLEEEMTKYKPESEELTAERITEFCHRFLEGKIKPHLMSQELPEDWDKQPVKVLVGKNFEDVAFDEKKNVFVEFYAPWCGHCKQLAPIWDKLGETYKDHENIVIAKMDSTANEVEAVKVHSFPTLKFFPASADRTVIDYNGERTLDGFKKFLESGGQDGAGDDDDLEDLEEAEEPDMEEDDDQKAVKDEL

U-87 MG [4] = assay: Cytotoxicity against human U87MG cells assessed as inhibition of cell proliferation at <IC50 treated for 24 hrs, measured after 10 days by colony formation assay relative to control
A 172 [5] = assay: Cytotoxicity against human A172 cells assessed as inhibition of cell growth measured after 72 hrs by MTT assay; assay type: functional, cell-based; how it was run: as §1
[6] = molecular target: Eukaryotic translation initiation factor 2 subunit 1 (Homo sapiens) (UniProt P05198); assay: Induction of EIF2alpha phosphorylation in human A172 cells at 10 ug/ml measured after 2 hrs by Western blot analysis; assay type: cell-based
Sequence of Eukaryotic translation initiation factor 2 subunit 1 (Homo sapiens) (P05198 whole entry): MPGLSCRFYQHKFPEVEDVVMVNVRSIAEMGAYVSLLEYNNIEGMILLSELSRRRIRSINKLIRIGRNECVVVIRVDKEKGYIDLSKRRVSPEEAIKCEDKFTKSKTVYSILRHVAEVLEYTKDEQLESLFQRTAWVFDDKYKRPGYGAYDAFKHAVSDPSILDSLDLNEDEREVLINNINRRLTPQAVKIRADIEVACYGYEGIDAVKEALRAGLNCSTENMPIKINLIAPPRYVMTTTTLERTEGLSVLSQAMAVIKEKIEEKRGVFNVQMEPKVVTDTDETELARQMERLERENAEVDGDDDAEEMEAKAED

[7] = molecular target: Eukaryotic translation initiation factor 2 subunit 1 (Homo sapiens) (UniProt P05198); assay: Induction of EIF2alpha phosphorylation in human U87MG cells at 10 ug/ml measured after 2 hrs by Western blot analysis; assay type: cell-based
How it was run: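 U87MG cells (0.5 x 10^6 per well) exposed to tunicamycin at 10 µg/mL for 2 h. Cells lysed by sonication in Tris/NaCl/Triton X-100/SDS buffer, pH 7.4, and cleared at 13,500×g, 4 °C. Protein was measured by BCA, and 30 µg was run on 10% acrylamide gels and transferred to PVDF. Antibody signal was read by fluorescence imaging.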

[8] = molecular target: T1, Protein disulfide-isomerase; assay: Inhibition of recombinant human N-terminal His-tagged PDI expressed in Escherichia coli BL21 (DE3) pLysS at 100 uM measured after 1 hr by ANS dye based fluorescence spectra analysis
How it was run: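 ANS spectral scan: PDI incubated with 100 μM compounds or matching DMSO in TBS for 1 h at 37 °C. ANS then added and incubated 20 min at 25 °C in the dark. Fluorescence spectrum recorded with excitation 370 nm, emission 400–700 nm.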
Target sequence in this assay (P07237 18-508 limits assumed): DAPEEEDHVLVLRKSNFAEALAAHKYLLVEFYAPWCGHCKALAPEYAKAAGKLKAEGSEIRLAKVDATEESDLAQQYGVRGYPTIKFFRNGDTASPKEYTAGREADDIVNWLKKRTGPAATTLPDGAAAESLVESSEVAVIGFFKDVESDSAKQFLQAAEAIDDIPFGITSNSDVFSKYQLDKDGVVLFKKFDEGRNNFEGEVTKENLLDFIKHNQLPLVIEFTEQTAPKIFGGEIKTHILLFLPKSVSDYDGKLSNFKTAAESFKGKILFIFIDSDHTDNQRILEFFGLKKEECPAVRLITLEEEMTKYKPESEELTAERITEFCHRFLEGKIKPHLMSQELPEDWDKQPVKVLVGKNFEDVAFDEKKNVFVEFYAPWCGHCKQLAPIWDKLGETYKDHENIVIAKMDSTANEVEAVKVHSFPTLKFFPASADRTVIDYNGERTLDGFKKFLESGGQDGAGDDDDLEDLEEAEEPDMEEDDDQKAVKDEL

[9] = molecular target: T1, Protein disulfide-isomerase; assay: Binding affinity to recombinant human N-terminal His-tagged PDI expressed in Escherichia coli BL21 (DE3) pLysS assessed as change in melting temperature at 100 uM by ROX dye based thermal shift assay
How it was run: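 Purified wild-type, C53S/C397S or H256A PDI at 0.5 mg/mL in 50 mM Tris, pH 7.0, with or without 100 μM compound, was mixed with ROX dye in a 20 µL well. DMSO (5% in buffer) was the control. Samples were heated 25–99 °C at 1 °C/min, and the Boltzmann melting temperature shift versus DMSO was reported. Mean ± SD of three experiments.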
Target sequence in this assay (P07237 18-508 limits assumed): as above

A 172 [10] = assay: Induction of morphological changes in human A172 cells at 40 uM measured after 48 hrs by Giemsa-staining based microscopic analysis; assay type: functional, cell-based
[11] = Solubility of the compound in DMSO; assay type: physicochemical
[12] = Homo sapiens, 72 h, read-out: IC50
[13] = Homo sapiens, U-87 MG, 72 h, read-out: IC50
[14] = Homo sapiens, A 172, 72 h, read-out: IC50

Compound | IC50 [1, 12] | IC50 (U-87 MG [2]; [13]) | IC50 [3] | inhibition (INH) (U-87 MG [4]) | IC50 (A 172 [5]; [14]) | also measured
N#Cc1cccc(/C=C/C(=O)c2ccc(O)c(F)c2)c1 | 9.8 µM | 29.1 µM | 1.14 µM | >50% | 21.9 µM | 
CCCCCCCCCCCCC/C=C/C(=O)N[C@H]1[C@H](O[C@H]2O[C@H](CO)[C@@H](O)[C@H](O)[C@H]2NC(C)=O)O[C@H](C[C@@H](O)[C@H]2O[C@@H](n3ccc(=O)[nH]c3=O)[C@H](O)[C@@H]2O)[C@H](O)[C@@H]1O |  |  |  |  |  | Activity [6]: Active; Activity [7]: Active
COc1ccc(C(=O)/C=C/c2cccc(C#N)c2)cc1 |  |  | > 500 µM |  |  | inhibition [8]: inactive; ΔTm [9]: -0.24 °C; Activity (A 172 [10]): inactive
N#Cc1cccc(/C=C/C(=O)c2ccc(F)c(O)c2)c1 | 10.6 µM | 22.9 µM | 1.15 µM | >50% | 16.8 µM | 
N#Cc1cccc(/C=C/C(=O)c2ccc(S(=O)(=O)NC3CC3)cc2)c1 |  |  | 1.05 µM |  |  | IC50 [1]: Nd(Insoluble); IC50 (U-87 MG [2]; u-87mg atcc): Nd(Insoluble); solubility [11]: Insoluble; IC50 (A 172 [5]; a 172): Nd(Insoluble)
